Screening data: PubChem BioAssay, several laboratories
Most compounds without a hit are left out; they make up all but 3.6% or so of the library.
ZTA counter: blocks Epstein-Barr virus ZTA, an EBNA-1 counter-screen; 320,000 tested, 0.15% active; AID 2234; ZTA-DNA binding, fluorescence polarization; inhibition, % at 11 µM; in the data active = inhibition above about 33%
Target sequence (P03206 whole entry, looked up): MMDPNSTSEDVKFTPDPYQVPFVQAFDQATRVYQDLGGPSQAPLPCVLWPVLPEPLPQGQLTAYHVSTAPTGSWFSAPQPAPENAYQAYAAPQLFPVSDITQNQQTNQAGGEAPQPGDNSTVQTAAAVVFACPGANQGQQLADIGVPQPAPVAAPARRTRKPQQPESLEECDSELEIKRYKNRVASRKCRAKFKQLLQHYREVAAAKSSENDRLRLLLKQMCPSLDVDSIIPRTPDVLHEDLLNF
DNA FID counter: displaces DNA intercalator in HCV helicase counter-screen | DNA fluorescent intercalator displacement, fluorescence | inhibition, % at 7.9 µM | 290,000 tested, 0.17% active | AID 1845; in the data active = inhibition above about 37%;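 note: 0% = vehicle and 100% = reference compound; higher means more ethidium bromide displaced from hairpin DNA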
HCV NS3 hel inh: inhibitors of Hepatitis C virus NS3 helicase | NS3 helicase DNA unwinding, Cy5 molecular beacon fluorescence | AID 1800 | 290,000 tested, 0.56% active | inhibition, % at 10.9 µM;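 active = inhibition above the mean of all tested compounds plus 3 SD, set per campaign, cut at about 35% in these data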;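 note: 0% = DMSO wells and 100% = thioflavine S control wells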
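System: NS3 helicase fragment of HCV / Schedule: 1 h at 25 °C / Control set: DMSO alone as 0% and 110 µM thioflavine S as 100% / Reagent: Cy5/quencher beacon DNA duplex and ATP to start / Technique: Cy5 fluorescence / Replication: singlicate / Evaluation: % inhibition of end-to-start signal ratio versus controls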
EBNA-1 inhibitor: blocks EBNA-1 binding to DNA; EBNA-1 DNA binding, fluorescence polarization; inhibition, % at 14.8 µM; 300,000 tested, 0.34% active; AID 1950; in the data active = inhibition above about 28%
NR3A LBD binder: modulators (binders) of human NR3A ligand-binding domain; NR3A LBD differential scanning fluorimetry, Tm shift; 0% = protein alone, 100% = glycine-bound protein; 340,000 tested, 2.5% active; Tm shift relative to glycine control, % at 25 µM;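 active = melting temperature shift of at least 10% of the positive control shift, at one fixed dose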
FGF22 binding: FGF22 (human) thermal shift binding. recombinant FGF22 thermal shift, SYPRO orange fluorescence; percent of sucrose octasulfate shift, DMSO zero. Q9HCT0. activity (Tm shift, normalised), % at 9.99 µM. 340,000 tested, 1.5% active;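 active = mean Tm shift, scaled 0 neutral to 100 positive control, at about 1.3% or above, every replicate too, limit read from the data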
Target sequence (Q9HCT0 whole entry, looked up): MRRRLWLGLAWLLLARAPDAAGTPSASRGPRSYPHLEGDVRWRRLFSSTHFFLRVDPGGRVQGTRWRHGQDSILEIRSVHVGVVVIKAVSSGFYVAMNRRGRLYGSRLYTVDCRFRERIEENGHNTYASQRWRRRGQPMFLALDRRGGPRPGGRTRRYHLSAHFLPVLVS
The depositor's hits bear a star; · = no result given.

SMILES	ZTA counter	DNA FID counter	HCV NS3 hel inh	EBNA-1 inhibitor	NR3A LBD binder	FGF22 binding
COc1cccc(C#Cc2ccc3c(c2)O[C@H](CN(C)C)[C@@H](C)CN([C@H](C)CO)S3(=O)=O)c1	·	·	·	·	·	0.0
CNC[C@@H]1Oc2ccc(NC(=O)Nc3ccc(C(F)(F)F)cc3)cc2CC(=O)N([C@H](C)CO)C[C@H]1C	·	·	·	·	·	-0.5
COc1ccc(C(=O)c2cc([N+](=O)[O-])ccc2N2CCN(C)CC2)cc1	0.2	39.9*	-21.0	-0.2	-0.4	-0.1
CO[C@H]1CN(C)C(=O)c2ccc(NC(=O)Cc3ccccc3)cc2OC[C@H](C)N(C(=O)c2ccccc2F)C[C@H]1C	·	·	·	·	·	-0.2
COc1cc2c(cc1OC)-c1cc(Nc3ccc(F)cc3)nc(=O)n1CC2	3.2	-26.6	-13.3	-3.4	10.3*	-0.2
Cc1ccc(-n2c(C)nnc2SCC(=O)NNC(=O)c2ccco2)cc1	-6.8	-9.0	4.3	6.6	0.8	44.0*
Cc1ccc(S(=O)(=O)Nc2ccc(NC(=O)c3c(F)c(F)c(F)c(F)c3F)cc2)cc1	2.8	-12.7	13.5	-16.3	15.4*	0.1
C[C@H](CO)N1C[C@H](C)[C@H](CN(C)Cc2ccc(-c3ccccc3)cc2)Oc2c(NC(=O)Nc3ccc(C(F)(F)F)cc3)cccc2C1=O	·	·	·	·	·	-0.4
CCC(=O)Nc1ccc2c(c1)C(=O)N(C)C[C@H](OC)[C@H](C)CN(Cc1ccccn1)[C@H](C)CO2	·	·	·	·	·	0.0
CCC(=O)Nc1nc(CC(=O)Nc2ccccc2OC)cs1	-13.2	-2.6	-0.4	-13.9	1.0	·
O=C(Nc1ccccc1)C1=C(O)CC(c2ccco2)CC1=Nc1ccccc1 (configuration not stated)	-6.5	-2.8	12.6	-2.3	2.5	·
NS(=O)(=O)c1ccc(N2N=C(c3ccccc3)CC2c2cccc(F)c2)cc1 (configuration not stated)	2.5	-13.1	-19.6	0.0	-2.8	-0.1
COc1ccc(-c2[nH]ncc2CN(C)CC2CCCCO2)cc1F (configuration not stated)	-0.7	1.3	-5.9	-2.4	4.0	43.0*
COc1cc(Cl)c(C)cc1NC(=O)CCN1C(=O)NC(C)(C)C1=O	·	·	·	·	0.6	43.2*
CN(c1cccc(NC(=O)CN(c2cccc(F)c2)S(C)(=O)=O)c1)S(C)(=O)=O	9.7	-8.2	-2.6	-5.9	3.6	43.0*
CC(C)NC(=O)N(C)C[C@@H]1Oc2ncc(C#Cc3ccncc3)cc2C(=O)N([C@@H](C)CO)C[C@H]1C	·	·	·	·	·	0.1
Cc1cccc(NC(=O)/C=C/c2ccc([N+](=O)[O-])s2)c1	7.6	7.1	3.7	13.6	12.4*	-0.1
COc1ccc(CN(C)C[C@H]2Oc3ccc(NC(=O)C4CC4)cc3CC(=O)N([C@H](C)CO)C[C@@H]2C)cc1	·	·	·	·	·	-0.1
O=C(CNC(=O)c1ccccc1O)N/N=C/c1cc(Br)ccc1OC(=O)/C=C/c1ccco1	25.6	-3.4	5.9	6.8	12.6*	0.6
C[C@H]1CCCCO[C@@H](CN(C)C(=O)c2ccncc2)[C@@H](C)CN([C@@H](C)CO)C(=O)c2cc(NS(=O)(=O)c3cn(C)cn3)ccc2O1	·	·	·	·	·	-0.7
CC(=O)c1cnc2scnn2c1=O	8.8	-2.6	4.9	7.1	0.7	43.5*
Cc1cc(/C=C2/C(=O)N(C)C(=S)N2C)ccc1N1CCCC1	8.8	3.2	-2.8	3.9	-3.4	42.9*
Cc1nc(-c2ccc(C(=O)Nc3cccc(Br)c3)cc2)cs1	-8.3	-7.3	-14.7	-0.6	32.3*	0.1
Cc1cc(C(C#N)c2ccccc2)n2ncnc2n1 (configuration not stated)	4.2	3.1	-0.5	4.2	3.1	·
C[C@H]1CN([C@@H](C)CO)C(=O)c2cccc(NC(=O)C3CCOCC3)c2O[C@@H]1CN(C)S(=O)(=O)c1cccs1	·	·	·	·	·	-0.4
SMILES	ZTA counter	DNA FID counter	HCV NS3 hel inh	EBNA-1 inhibitor	NR3A LBD binder	FGF22 binding
COc1ccc(S(=O)(=O)Nc2cccc3c2O[C@H](CN(C)C(=O)NC(C)C)[C@@H](C)CN([C@H](C)CO)C3=O)cc1	·	·	·	·	15.7*	-0.1
C[C@H](CO)N1C[C@H](C)[C@@H](CN(C)C(=O)C2CCC2)Oc2ncc(-c3cccnc3)cc2C1=O	·	·	·	·	·	-0.2
COc1ccc(NC(=O)N(C)C[C@@H]2Oc3c(NC(=O)Nc4c(C)noc4C)cccc3C(=O)N([C@H](C)CO)C[C@H]2C)cc1	·	·	·	·	·	-0.2
COc1ccc(-n2c(C)cc(/C=C3\C(=O)NN(c4ccccc4)C3=O)c2C)cc1	14.2	-3.8	1.0	3.8	-1.5	·
CNc1oc(/C=C/c2cccc(OC)c2)nc1C#N	0.3	-5.5	-1.2	7.7	23.2*	·
C/C(=N/NC(=O)c1cccs1)c1cccs1	-9.5	-6.8	-2.8	8.4	-4.4	-0.1
